Published values collected from several papers.
Each line is one published result; the experiments were not run side by side.
Read-out: cell growth or viability

SMILES	cell line	technique	tested at	time	endpoint	result
O=C(CCl)Cn1nnc(-c2ccccc2)c1COC(=O)NCc1ccccc1	HFF-1	ATP luminescence		48 h	CC50	20 µM
COc1cccc2c1C(=O)c1c(O)c3c(c(O)c1C2=O)C[C@@](O)(C(=O)CO)C[C@@H]3O[C@H]1C[C@H](N)[C@H](O)[C@H](C)O1	HFF-1	resazurin		72 h	CC50	0.468 µM
O=C(O)c1ccc(P(c2ccccc2)c2ccccc2)cc1	NIH3T3	resazurin		18 h	CC50	210 µg/mL
CCCCCCCCCCCCCCCc1ccc(CP(=O)(O)O)cc1	Mm1	trypan blue	10 µM	20 h	viability	> 93%
N=C(N)NCc1ccc(NC(=O)c2ccc(C(=O)Nc3ccc(C4=CCN(C(=N)N)CC4)nn3)cc2)cc1	NIH3T3	MTS		24 h	CC50	231 µM
COc1ccc(S(=O)(=O)ON=C2C=C(C)C(=O)C(C)=C2)cc1	PC-3				CC50	4.74 µM
N=C(N)NCc1ccc(NC(=O)c2ccc(C(=O)Nc3ccc(C4=CCN(C(=N)N)CC4)cc3)cn2)cc1	NIH3T3	MTS		24 h	CC50	> 1170 µM
COc1cc(OC)cc([C@H]2C[C@@H](C)OC(=O)c3cc4ccccn4c32)c1 (racemic)	HFF-1	resazurin		72 h	CC50	> 100 µM
